Assay results taken from ChEMBL document CHEMBL5030505, “Assessment of NR4A Ligands That Directly Bind and Modulate the Orphan Nuclear Receptor Nurr1” (J Med Chem, 2020).
The source made the active and inactive calls. No cut-off for these calls is given here.

How the values were obtained:
Type in all cases: cell-based
[1] = target: Nuclear receptor subfamily 4 group A member 2 (Homo sapiens) (UniProt P43354); assay: Modulation of full length human Nurr1 expressed in HEK293T cells co-transfected with RXRalpha and luciferase reporter plasmid harboring NBRE response element assessed as increase in luciferase activity incubated for 18 hrs by luciferase reporter-gene assay; conditions: filed as modulator
How it was run: (§1)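 Full-length Nurr1 plasmid, alone (2 μg) or 1 μg plus full-length RXRα (1 μg), cotransfected with 3xNBRE- or 3xNurRE-luciferase reporter (6 μg) using Lipofectamine 2000, 18 h. Cells replated at 10,000/well for 4 h. Four ligand concentrations, or vehicle (water, ethanol or DMSO), added in quadruplicate for 18 h. Luciferase read. Fold change vs vehicle, mean ± s.e.m., one-way ANOVA vs vehicle.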

[2] = target: Nuclear receptor subfamily 4 group A member 2 (Homo sapiens) (UniProt P43354); assay: Modulation of full length human Nurr1 expressed in PC12 cells co-transfected with luciferase reporter plasmid harboring NBRE response element assessed as increase in luciferase activity incubated for 18 hrs by luciferase reporter-gene assay; conditions: PC-12, filed as modulator
How it was run: (§2)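 Here PC12 cells (FK-12 medium, 15% horse serum, 2.5% FBS, 37°C, 5% CO2) received full-length Nurr1 (2 μg) without RXRα, plus 3xNBRE- or 3xNurRE-luciferase reporter (6 μg), for 18 h. Cells were replated at 10,000/well for 4 h, then treated with ligand or vehicle in quadruplicate for 18 h. Luciferase luminescence was normalized to vehicle-treated cells. Results are mean ± s.e.m. (n=4) from 2 independent experiments, with one-way ANOVA against vehicle.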

[3] = target: Nuclear receptor subfamily 4 group A member 2 (Homo sapiens) (UniProt P43354); assay: Modulation of full length human Nurr1 expressed in HEK293T cells co-transfected with RXRalpha and luciferase reporter plasmid harboring NBRE response element assessed as decrease in luciferase activity at 1.95 to 125 uM incubated for 18 hrs by luciferase reporter gene assay; conditions: filed as modulator, dose 1.95-125 µM; how it was run: as §1
[4] = target: Nuclear receptor subfamily 4 group A member 2 (Homo sapiens) (UniProt P43354); assay: Modulation of full length human Nurr1 expressed in PC12 cells co-transfected with luciferase reporter plasmid harboring NBRE response element assessed as decrease in luciferase activity at 1.95 to 125 uM incubated for 18 hrs by luciferase reporter gene assay; conditions: PC-12, filed as modulator, dose 1.95-125 µM; how it was run: as §2
[5] = target: Nuclear receptor subfamily 4 group A member 2 (Homo sapiens) (UniProt P43354); assay: Modulation of full length human Nurr1 expressed in PC12 cells co-transfected with RXRalpha and luciferase reporter plasmid harboring NBRE response element assessed as decrease in luciferase activity at 1.95 to 125 uM incubated for 18 hrs by luciferase reporter gene assay; conditions: PC-12, filed as modulator, dose 1.95-125 µM; how it was run: as §1
[6] = tested on: SKNBE2; assay: Modulation of Gal4-fused VP16 expressed in SKNBE(2) cells co-transfected with UAS repoter gene assessed as increase in luciferase activity upto 15 uM incubated for 18 hrs by luciferase reporter gene assay; conditions: Human alphaherpesvirus 2, filed as modulator, dose microM <=15, time 18.0 hrs
How it was run: (§3)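 Cells in 10-cm dishes were transfected with Gal4-VP16 expression plasmid (2 μg) plus 5xUAS-luciferase reporter (2 μg) for 18 h. They were replated at 10,000 cells/well for 4 h, then given ligand or vehicle (water, ethanol or DMSO) in quadruplicate for 18 h. Luciferase was read with Britelite Plus. Fold change is versus vehicle-treated cells, with one-way ANOVA versus vehicle.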

[7] = target: Nuclear receptor subfamily 4 group A member 2 (Homo sapiens) (UniProt P43354); assay: Modulation of full length human Nurr1 expressed in HEK293T cells co-transfected with luciferase reporter plasmid harboring NurRE response element assessed as decrease in luciferase activity at 1.95 to 125 uM incubated for 18 hrs by luciferase reporter gene assay; conditions: filed as modulator, dose 1.95-125 µM; how it was run: as §1
[8] = target: Nuclear receptor subfamily 4 group A member 2 (Homo sapiens) (UniProt P43354); assay: Modulation of full length human Nurr1 expressed in SK-N-BE(2) cells co-transfected with RXRalpha and luciferase reporter plasmid harboring NBRE response element assessed as increase in luciferase activity at 1.95 to 125 uM incubated for 18 hrs by luciferase reporter gene assay; conditions: SKNBE2, filed as modulator, dose 1.95-125 µM
How it was run: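 SK-N-BE(2)-C cells were kept in 1:1 EMEM/F12 with 10% FBS at 37°C and 5% CO2. They were cotransfected with full-length Nurr1 (1 μg), full-length RXRα (1 μg) and 3xNBRE- or 3xNurRE-luc reporter (6 μg) for 18 h, replated at 10,000 cells/well for 4 h, and then treated with ligand or vehicle in quadruplicate for 18 h. The readout was luciferase luminescence as fold over vehicle, reported as mean ± s.e.m. (n=4) from 2 independent experiments, one-way ANOVA.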

[9] = target: Nuclear receptor subfamily 4 group A member 2 (Homo sapiens) (UniProt P43354); assay: Modulation of full length human Nurr1 expressed in HEK293T cells co-transfected with luciferase reporter plasmid harboring NBRE response element assessed as decrease in luciferase activity at 1.95 to 125 uM incubated for 18 hrs by luciferase reporter gene assay; conditions: filed as modulator, dose 1.95-125 µM; how it was run: as §1
[10] = target: Nuclear receptor subfamily 4 group A member 2 (Homo sapiens) (UniProt P43354); assay: Modulation of full length human Nurr1 expressed in SK-N-BE(2) cells co-transfected with luciferase reporter plasmid harboring NBRE response element assessed as increase in luciferase activity at 1.95 to 125 uM incubated for 18 hrs by luciferase reporter gene assay; conditions: SKNBE2, filed as modulator, dose 1.95-125 µM
How it was run: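 Transfection of SK-N-BE(2)-C cells (1:1 EMEM/F12, 10% FBS, 37°C, 5% CO2) used full-length Nurr1 alone (2 μg, no RXRα) with 3xNBRE- or 3xNurRE-luciferase reporter (6 μg) for 18 h. Cells were replated at 10,000/well for 4 h, then exposed to ligand or vehicle in quadruplicate for 18 h. Luminescence was expressed as fold over vehicle, as mean ± s.e.m. (n=4) from 2 independent experiments, one-way ANOVA against vehicle.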

[11] = tested on: SKNBE2; assay: Modulation of Gal4-fused VP16 expressed in SKNBE(2) cells co-transfected with UAS repoter gene assessed as decrease in luciferase activity at 125 uM incubated for 18 hrs by luciferase reporter gene assay; conditions: Human alphaherpesvirus 2, filed as modulator; how it was run: as §3
[12] = target: Nuclear receptor subfamily 4 group A member 2 (Homo sapiens) (UniProt P43354); assay: Modulation of full length human Nurr1 expressed in HEK293T cells co-transfected with RXRalpha and luciferase reporter plasmid harboring NurRE response element assessed as decrease in luciferase activity at 1.95 to 125 uM incubated for 18 hrs by luciferase reporter gene assay; conditions: filed as modulator, dose 1.95-125 µM; how it was run: as §1
[13] = target: Nuclear receptor subfamily 4 group A member 2 (Homo sapiens) (UniProt P43354); assay: Modulation of full length human Nurr1 expressed in PC12 cells co-transfected with RXRalpha and luciferase reporter plasmid harboring NurRE response element assessed as decrease in luciferase activity at 1.95 to 125 uM incubated for 18 hrs by luciferase reporter gene assay; conditions: PC-12, filed as modulator, dose 1.95-125 µM
How it was run: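 PC12 cells were grown at 37°C and 5% CO2 in […] medium with 15% horse serum and 2.5% FBS. They were transfected with full-length Nurr1 (1 μg) plus full-length RXRα (1 μg) and 3xNBRE- or 3xNurRE-luciferase reporter (6 μg) for 18 h, then replated at 10,000 cells/well for 4 h. Ligand or vehicle (water, ethanol or DMSO) was added in quadruplicate for 18 h. Luminescence was read as fold change over vehicle. Results are mean ± s.e.m., n=4, from 2 independent experiments, analysed by one-way ANOVA against vehicle.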

[14] = tested on: SK-N-BE(2); assay: Cytotoxicity against human SKNBE2 cells assessed as reduction in cell viability at 125 uM incubated for 18 hrs by Cell Titer Glo assay
How it was run: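 Cells seeded at 1.5 million per 10-cm dish. Next day they were replated at 10,000 cells/well and rested 4 h. Ligand or vehicle (water, ethanol or DMSO, by ligand) was added in dose-response format in quadruplicate. After 18 h, viability was read by CellTiter-Glo luminescence. Data are mean ± s.e.m., generally representative of 2 independent experiments. One-way ANOVA versus vehicle.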

Nuclear receptor subfamily 4 group A member 2 (Homo sapiens), sequence (P43354 whole entry, the tested form may be a part): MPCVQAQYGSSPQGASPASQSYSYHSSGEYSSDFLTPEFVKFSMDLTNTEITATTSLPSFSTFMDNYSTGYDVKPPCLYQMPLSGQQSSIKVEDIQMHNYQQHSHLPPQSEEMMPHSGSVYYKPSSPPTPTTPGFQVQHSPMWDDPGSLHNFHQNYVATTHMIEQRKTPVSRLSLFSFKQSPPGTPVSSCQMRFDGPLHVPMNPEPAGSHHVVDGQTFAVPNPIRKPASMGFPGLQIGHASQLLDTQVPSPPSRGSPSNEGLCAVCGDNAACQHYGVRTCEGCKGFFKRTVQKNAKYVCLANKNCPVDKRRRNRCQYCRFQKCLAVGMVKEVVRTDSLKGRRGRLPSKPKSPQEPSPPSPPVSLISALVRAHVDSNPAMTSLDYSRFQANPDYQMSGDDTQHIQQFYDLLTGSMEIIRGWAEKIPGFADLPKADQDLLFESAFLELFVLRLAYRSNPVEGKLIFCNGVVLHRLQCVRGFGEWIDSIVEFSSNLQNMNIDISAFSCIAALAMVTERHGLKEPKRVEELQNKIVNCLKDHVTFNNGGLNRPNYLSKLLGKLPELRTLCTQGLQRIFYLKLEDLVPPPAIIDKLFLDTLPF

## CCCCCCCC(=O)c1c(O)cc(O)cc1CC(=O)OCC [CYTOSPORONE B]
[1]
  Activity: Dose-Dependent Effect
[2]
  Activity: Dose-Dependent Effect

## CCN(CC)Cc1cc(Nc2ccnc3cc(Cl)ccc23)ccc1O [AMODIAQUINE]
[1]
  Activity: Dose-Dependent Effect
[3]
  Activity: Active
[4]
  Activity: Active
[5]
  Activity: Active
[6]
  Activity: Active
[7]
  Activity: Active
[8]
  Activity: Active
[9]
  Activity: Active
[2]
  Activity: Dose-Dependent Effect
[10]
  Activity: Active
[11]
  Activity: Active
[12]
  Activity: Active
[13]
  Activity: Active
[14]
  Activity: Non-Toxic

## CCN(CC)CCCC(C)Nc1ccnc2cc(Cl)ccc12 (stereo not given) [CHLOROQUINE]
[1]
  Activity: Dose-Dependent Effect
[3]
  Activity: Active
[4]
  Activity: Active
[5]
  Activity: Active
[6]
  Activity: Active
[7]
  Activity: Active
[8]
  Activity: Active
[9]
  Activity: Active
[2]
  Activity: Dose-Dependent Effect
[10]
  Activity: Active
[11]
  Activity: Active
[12]
  Activity: Active
[13]
  Activity: Active
[14]
  Activity: Non-Toxic
